What follows are compounds tested against NAD-dependent histone deacetylase SIR2 (Saccharomyces cerevisiae S288c) (UniProt P06700) (assay: Inhibition of yeast TEL::-URA3 Sir2 assessed as growth inhibition of yeast at 50 uM after 24 to 48 hrs).
In short: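 Yeast cell-based reporter silencing screen for Sir2, the yeast homologue of SIRT1. Strain TEL::URA3 (MATα ura3-52 lys2-801 ade2-101 trpΔ63 his3Δ200 leu2-Δ1 TEL adh4::URA3) carries URA3 inserted at a telomeric locus, where Sir2 silences it. Inhibition was scored as inhibition of growth of this strain in the presence of 5-fluoroorotic acid. Compounds were tested at 50 µM, with splitomicin as the reference inhibitor.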

Chain of NAD-dependent histone deacetylase SIR2 (Saccharomyces cerevisiae S288c) (P06700 whole entry): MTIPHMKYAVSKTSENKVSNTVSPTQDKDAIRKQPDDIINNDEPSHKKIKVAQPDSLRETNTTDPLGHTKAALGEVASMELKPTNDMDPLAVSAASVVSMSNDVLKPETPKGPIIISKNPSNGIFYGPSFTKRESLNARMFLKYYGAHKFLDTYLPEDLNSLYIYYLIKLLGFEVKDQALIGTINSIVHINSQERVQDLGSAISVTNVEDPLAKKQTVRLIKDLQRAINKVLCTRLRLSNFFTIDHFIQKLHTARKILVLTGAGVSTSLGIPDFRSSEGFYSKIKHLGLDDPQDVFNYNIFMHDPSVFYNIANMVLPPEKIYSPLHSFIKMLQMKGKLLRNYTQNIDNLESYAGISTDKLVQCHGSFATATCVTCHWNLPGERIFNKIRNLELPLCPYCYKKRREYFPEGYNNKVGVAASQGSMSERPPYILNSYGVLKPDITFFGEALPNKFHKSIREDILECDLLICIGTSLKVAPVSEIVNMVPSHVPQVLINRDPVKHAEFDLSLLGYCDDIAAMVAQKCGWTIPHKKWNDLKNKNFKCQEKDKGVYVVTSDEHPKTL

Compound | inhibition [%]
CC1(C)CC(=O)C2=C(C1)N(c1ccc(Br)cc1)C1=C(C(=O)CC(C)(C)C1)C2c1ccc2ccccc2c1 | 10.6
CC1(C)CC(=O)C2=C(C1)N(c1ccccc1I)C1=C(C(=O)CC(C)(C)C1)C2c1cccc(O)c1 | 23.7
CCOC(=O)c1c(N2C3=C(C(=O)CC(C)(C)C3)C(c3cccs3)C3=C2CC(C)(C)CC3=O)sc2c1CCCC2 | 16.2
CC1(C)CC(=O)C2=C(C1)N(c1ccccc1)C1=C(C(=O)CC(C)(C)C1)C2c1ccccc1O | 15.6
CC1(C)CC(=O)C2=C(C1)N(c1ccc(Cl)cc1)C1=C(C(=O)CC(C)(C)C1)C2c1cccc([N+](=O)[O-])c1 | 29.2
CC1(C)CC(=O)C2=C(C1)N(c1ccc(C(F)(F)F)cc1)C1=C(C(=O)CC(C)(C)C1)C2c1cccc(O)c1 | 28.5
CC1(C)CC(=O)C2=C(C1)N(c1ccc(I)cc1)C1=C(C(=O)CC(C)(C)C1)C2c1cccs1 | 13
CC1(C)CC(=O)C2=C(C1)N(c1ccc(F)cc1)C1=C(C(=O)CC(C)(C)C1)C2c1cccc(F)c1 | 28.4

The remaining lines, values ahead:

inhibition [%] | Compound
32.5 | CC1(C)CC(=O)C2=C(C1)N(c1ccc(Br)cc1)C1=C(C(=O)CC(C)(C)C1)C2c1cccc(O)c1
35.2 | CC1(C)CC(=O)C2=C(C1)N(c1ccc(I)cc1)C1=C(C(=O)CC(C)(C)C1)C2c1cccc([N+](=O)[O-])c1
30.2 | Cc1ccc(N2C3=C(C(=O)CC(C)(C)C3)C(c3cccc(O)c3)C3=C2CC(C)(C)CC3=O)cc1
41.1 | CC1(C)CC(=O)C2=C(C1)N(c1ccc(I)cc1)C1=C(C(=O)CC(C)(C)C1)C2c1cccc(O)c1
33.5 | CC1(C)CC(=O)C2=C(C1)N(c1ccc(F)cc1)C1=C(C(=O)CC(C)(C)C1)C2c1cccc(O)c1
17.9 | CC1(C)CC(=O)C2=C(C1)N(c1ccc(C#N)cc1)C1=C(C(=O)CC(C)(C)C1)C2c1cccc(O)c1
12.8 | CC(=O)c1ccc(N2C3=C(C(=O)CC(C)(C)C3)C(c3cccc(O)c3)C3=C2CC(C)(C)CC3=O)cc1

From ChEMBL document CHEMBL2331242, “Amberlite IR-120H catalyzed MCR: design, synthesis and crystal structure analysis of 1,8-dioxodecahydroacridines as potential inhibitors of sirtuins” (Bioorg Med Chem Lett, 2013)
